According to ChEMBL document CHEMBL6074702, “Discovery of 4-(5-Membered)Heteroarylether-6-methylpicolinamide Negative Allosteric Modulators of Metabotropic Glutamate Receptor Subtype 5” (ACS Med Chem Lett, 2024):
Each block holds one compound with its values, some of them ahead of it. Activity calls are given as the source filed them. The calls are words filed in the database; no cut-off is given here.

Tests used:
[1] = Unbound fraction in rat plasma at 5 uM incubated for 6 hrs by equilibrium dialysis based LC-MS/MS analysis; format: ADME, cell-free
In short: (§1)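 Equilibrium dialysis of plasma spiked at 5 μM final against DPBS, in triplicate, 6 h at 37 °C. Samples were matrix-matched, acetonitrile-extracted with carbamazepine as internal standard, and analyzed by LC-MS/MS. fu = buffer-side/plasma-side analyte:IS peak area ratio, mean of 3 replicates.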

[2] = Ratio of unbound drug concentration in Sprague-Dawley rat brain to plasma at 0.2 mg/kg, iv measured after 0.25 hrs by LC-MS/MS analysis; format: ADME, organism-based
In short: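 Male Sprague Dawley rats (n = 1) received a single IV dose through a jugular catheter, formulated in 10% ethanol/40% PEG400/50% DMSO at 0.5 mL/kg. Terminal plasma (K2EDTA) and whole brain were taken at 15 min. Brain was homogenized in isopropanol:water 7:3. Samples were acetonitrile-precipitated with carbamazepine as internal standard and quantified by LC-MS/MS against a plasma standard curve, with dilution correction.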

[3] = Unbound fraction in rat brain at 1 uM incubated for 6 hrs by equilibrium dialysis based LC-MS/MS analysis; format: ADME, tissue-based
In short: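 Naïve rat brain was homogenized in DPBS (1:3 w/w) and dialyzed against DPBS at 1 μM final, in triplicate, 6 h at 37 °C. Quantification was by LC-MS/MS. Diluted fu2 = buffer/homogenate peak area ratio, corrected to undiluted fu using the 1/4 dilution equation; mean of 3 replicates.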

[4] = Unbound fraction in human plasma at 5 uM incubated for 6 hrs by equilibrium dialysis based LC-MS/MS analysis; format: ADME, cell-free; in short: as §1
[5] = target: Metabotropic glutamate receptor 8 (Homo sapiens) (UniProt O00222); assay: Negative allosteric modulation of human mGlu8 expressed in HEK293-A assessed as inhibition of glutamate induced-calcium mobilization preincubated for 140 sec followed by glutamate addition at EC20 concentration for 125 sec and measured after 90 sec addition of glutamate at EC80 concentration by Fluo-4 AM dye based fluorescence assay; format: functional, cell-based; settings: time 355.0 sec
In short: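 HEK293 cells stably co-expressing human mGlu8 and mouse Gα15 were plated at 15,000/well and grown overnight. Fluo-4-AM (final 1.15 μM) was loaded for 50 min at 37 °C, […]. The FDSS run was at RT: compound, then glutamate EC20, then EC80 additions. Compounds were run as 10-point 1:3 curves; ex 480/em 530 nm. Data were normalized to glutamate ECmax and fitted to a four-parameter logistic equation.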

[6] = Drug metabolism in cryopreserved dog Hepatocyte assessed as amide hydrolysis mediated metabolite formation at 10 uM measured after 4 hrs; format: ADME, cell-based, Canis lupus familiaris; settings: hepatocytes
In short: (§2)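 Rat, dog, monkey and human hepatocytes were incubated with 10 μM compound and sampled at 0 and 4 h. Metabolites were tentatively identified by accurate-mass LC-MS (observed m/z). Retention times were taken from MS extracted ion chromatograms.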

[7] = target: Metabotropic glutamate receptor 3 (Homo sapiens) (UniProt Q14832); assay: Negative allosteric modulation of human mGlu3 receptor expressed in HEK293 cells harboring GIRK assessed as maximal inhibition response by thallium flux assay relative to glutamate; format: cell-based; settings: filed as negative allosteric modulator
[8] = Drug metabolism in cryopreserved human Hepatocyte assessed as amide hydrolysis mediated metabolite formation at 10 uM measured after 4 hrs; format: ADME, cell-based; settings: hepatocytes; in short: as §2
[9] = target: Metabotropic glutamate receptor 1 (Homo sapiens) (UniProt Q13255); assay: Negative allosteric modulation of tetracycline-inducible human mGlu1 receptor expressed in human T-REx-293 cells by calcium mobilization assay; format: functional, cell-based
[10] = target: Metabotropic glutamate receptor 2 (Homo sapiens) (UniProt Q14416); assay: Negative allosteric modulation of human mGlu2 receptor expressed in HEK293 cells harboring GIRK by thallium flux assay; format: cell-based
[11] = Drug metabolism in cryopreserved cynomolgus monkey Hepatocyte assessed as amide hydrolysis mediated metabolite formation at 10 uM measured after 4 hrs; format: ADME, cell-based, Macaca fascicularis; settings: hepatocytes; in short: as §2
[12] = Drug metabolism in cryopreserved rat Hepatocyte assessed as amide hydrolysis mediated metabolite formation at 10 uM measured after 4 hrs; format: ADME, cell-based; settings: hepatocytes; in short: as §2
[13] = target: Metabotropic glutamate receptor 4 (Homo sapiens) (UniProt Q14833); assay: Negative allosteric modulation of human mGlu4 receptor expressed in CHO cells co-expressing Gqi5 assessed as inhibition of glutamate induced calcium mobilization preincubated for 142 sec followed by glutamate addition at EC20 concentration for 120 sec and measured after 40 sec addition of glutamate at EC80 concentration by Fluo-4 AM dye based fluorescence assay relative to glutamate; format: functional, cell-based; settings: time 302.0 sec
[14] = target: Metabotropic glutamate receptor 7 (Homo sapiens) (UniProt Q14831); assay: Negative allosteric modulation of human mGlu7 receptor expressed in HEK293-A co-expressing Galpha15 assessed as inhibition of DL-AP4 induced-calcium mobilization preincubated for 140 sec followed by DL-AP4 addition at EC20 concentration for 125 sec and measured after 90 sec addition of glutamate at EC80 concentration by Fluo-4 AM dye based fluorescence assay; format: functional, cell-based; settings: time 355.0 sec
In short: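 HEK293 cells stably co-expressing human mGlu7 and mouse Gα15 were plated at 15,000/well in dialyzed-FBS medium and grown overnight at 37 °C. They were loaded with Fluo-4-AM (final 1.15 μM) for 50 min at RT, then read at RT in a triple-add assay with DL-AP4 as agonist. Compounds were run as 10-point 1:3 curves; ex 480/em 530 nm. Data were normalized to maximal agonist response and fitted to a four-parameter logistic equation.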

Sequence of Metabotropic glutamate receptor 8 (Homo sapiens) (O00222 whole entry): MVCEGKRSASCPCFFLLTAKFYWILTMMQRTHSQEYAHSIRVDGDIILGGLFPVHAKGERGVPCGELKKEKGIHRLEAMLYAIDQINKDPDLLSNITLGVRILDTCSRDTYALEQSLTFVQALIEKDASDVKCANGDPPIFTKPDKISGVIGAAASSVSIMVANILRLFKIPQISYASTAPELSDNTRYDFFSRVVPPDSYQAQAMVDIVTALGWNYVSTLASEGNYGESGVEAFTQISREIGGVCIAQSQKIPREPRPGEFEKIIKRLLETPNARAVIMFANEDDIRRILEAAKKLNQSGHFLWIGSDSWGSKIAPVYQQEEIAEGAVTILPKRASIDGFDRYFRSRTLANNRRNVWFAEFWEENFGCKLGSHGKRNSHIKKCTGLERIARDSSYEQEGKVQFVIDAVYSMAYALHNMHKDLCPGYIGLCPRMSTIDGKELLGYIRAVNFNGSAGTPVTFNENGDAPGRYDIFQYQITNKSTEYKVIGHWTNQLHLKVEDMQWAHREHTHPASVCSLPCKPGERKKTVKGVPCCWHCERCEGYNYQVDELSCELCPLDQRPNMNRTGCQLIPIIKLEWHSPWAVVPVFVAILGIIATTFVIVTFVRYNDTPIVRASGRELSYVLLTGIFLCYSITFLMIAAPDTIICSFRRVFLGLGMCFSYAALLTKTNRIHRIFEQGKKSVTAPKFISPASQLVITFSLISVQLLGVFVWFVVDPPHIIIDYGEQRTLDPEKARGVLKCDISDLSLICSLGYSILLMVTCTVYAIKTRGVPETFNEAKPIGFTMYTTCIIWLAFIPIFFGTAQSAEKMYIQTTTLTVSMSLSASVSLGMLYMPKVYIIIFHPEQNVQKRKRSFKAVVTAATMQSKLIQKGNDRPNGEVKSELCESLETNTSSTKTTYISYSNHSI
Sequence of Metabotropic glutamate receptor 3 (Homo sapiens) (Q14832 23-879 limits assumed): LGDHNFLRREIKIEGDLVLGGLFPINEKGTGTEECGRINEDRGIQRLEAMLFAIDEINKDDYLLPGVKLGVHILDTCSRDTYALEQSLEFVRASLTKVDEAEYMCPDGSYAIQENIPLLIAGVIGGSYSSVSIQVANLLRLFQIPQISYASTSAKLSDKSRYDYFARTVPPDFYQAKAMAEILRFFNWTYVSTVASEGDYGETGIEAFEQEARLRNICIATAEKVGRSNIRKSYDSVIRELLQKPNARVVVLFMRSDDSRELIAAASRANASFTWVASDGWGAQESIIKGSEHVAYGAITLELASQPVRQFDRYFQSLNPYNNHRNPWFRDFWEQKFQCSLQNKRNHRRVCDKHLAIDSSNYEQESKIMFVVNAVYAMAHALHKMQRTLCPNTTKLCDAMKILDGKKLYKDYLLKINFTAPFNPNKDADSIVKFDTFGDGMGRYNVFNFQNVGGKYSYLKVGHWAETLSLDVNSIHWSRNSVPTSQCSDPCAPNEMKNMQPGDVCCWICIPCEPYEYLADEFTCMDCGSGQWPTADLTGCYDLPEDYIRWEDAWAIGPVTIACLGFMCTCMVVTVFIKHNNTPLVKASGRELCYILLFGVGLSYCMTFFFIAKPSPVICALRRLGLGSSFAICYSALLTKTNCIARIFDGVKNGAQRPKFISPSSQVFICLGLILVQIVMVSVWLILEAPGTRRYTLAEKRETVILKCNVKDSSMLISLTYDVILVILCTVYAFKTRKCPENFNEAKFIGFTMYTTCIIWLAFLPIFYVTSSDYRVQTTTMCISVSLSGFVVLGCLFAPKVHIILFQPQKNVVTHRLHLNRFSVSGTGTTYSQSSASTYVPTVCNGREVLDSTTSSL
Sequence of Metabotropic glutamate receptor 7 (Homo sapiens) (Q14831 whole entry): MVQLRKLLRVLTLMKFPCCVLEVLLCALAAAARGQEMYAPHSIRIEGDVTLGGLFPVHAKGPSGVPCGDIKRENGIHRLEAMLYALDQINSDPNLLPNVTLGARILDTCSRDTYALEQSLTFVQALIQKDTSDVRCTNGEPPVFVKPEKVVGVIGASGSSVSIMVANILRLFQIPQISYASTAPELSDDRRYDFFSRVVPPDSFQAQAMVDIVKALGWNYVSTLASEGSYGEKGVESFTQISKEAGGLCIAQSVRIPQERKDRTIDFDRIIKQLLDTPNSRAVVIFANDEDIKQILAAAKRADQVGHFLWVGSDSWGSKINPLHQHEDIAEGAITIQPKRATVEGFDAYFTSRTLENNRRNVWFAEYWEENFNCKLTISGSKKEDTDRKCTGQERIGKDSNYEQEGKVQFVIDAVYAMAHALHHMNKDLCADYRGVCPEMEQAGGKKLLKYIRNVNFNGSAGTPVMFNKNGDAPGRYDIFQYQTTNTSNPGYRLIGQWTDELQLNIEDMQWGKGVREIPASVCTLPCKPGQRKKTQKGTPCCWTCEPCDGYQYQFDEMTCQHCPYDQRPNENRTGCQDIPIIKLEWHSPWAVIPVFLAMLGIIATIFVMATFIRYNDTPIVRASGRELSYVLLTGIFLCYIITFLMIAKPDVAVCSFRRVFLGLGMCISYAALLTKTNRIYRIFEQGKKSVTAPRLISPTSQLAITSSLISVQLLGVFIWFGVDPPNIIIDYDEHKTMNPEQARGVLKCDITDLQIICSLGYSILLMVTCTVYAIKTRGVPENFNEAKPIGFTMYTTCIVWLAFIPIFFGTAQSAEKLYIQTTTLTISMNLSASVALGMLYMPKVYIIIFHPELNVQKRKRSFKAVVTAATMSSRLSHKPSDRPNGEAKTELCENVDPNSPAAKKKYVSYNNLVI
Sequence of Metabotropic glutamate receptor 1 (Homo sapiens) (Q13255 19-1194 limits assumed): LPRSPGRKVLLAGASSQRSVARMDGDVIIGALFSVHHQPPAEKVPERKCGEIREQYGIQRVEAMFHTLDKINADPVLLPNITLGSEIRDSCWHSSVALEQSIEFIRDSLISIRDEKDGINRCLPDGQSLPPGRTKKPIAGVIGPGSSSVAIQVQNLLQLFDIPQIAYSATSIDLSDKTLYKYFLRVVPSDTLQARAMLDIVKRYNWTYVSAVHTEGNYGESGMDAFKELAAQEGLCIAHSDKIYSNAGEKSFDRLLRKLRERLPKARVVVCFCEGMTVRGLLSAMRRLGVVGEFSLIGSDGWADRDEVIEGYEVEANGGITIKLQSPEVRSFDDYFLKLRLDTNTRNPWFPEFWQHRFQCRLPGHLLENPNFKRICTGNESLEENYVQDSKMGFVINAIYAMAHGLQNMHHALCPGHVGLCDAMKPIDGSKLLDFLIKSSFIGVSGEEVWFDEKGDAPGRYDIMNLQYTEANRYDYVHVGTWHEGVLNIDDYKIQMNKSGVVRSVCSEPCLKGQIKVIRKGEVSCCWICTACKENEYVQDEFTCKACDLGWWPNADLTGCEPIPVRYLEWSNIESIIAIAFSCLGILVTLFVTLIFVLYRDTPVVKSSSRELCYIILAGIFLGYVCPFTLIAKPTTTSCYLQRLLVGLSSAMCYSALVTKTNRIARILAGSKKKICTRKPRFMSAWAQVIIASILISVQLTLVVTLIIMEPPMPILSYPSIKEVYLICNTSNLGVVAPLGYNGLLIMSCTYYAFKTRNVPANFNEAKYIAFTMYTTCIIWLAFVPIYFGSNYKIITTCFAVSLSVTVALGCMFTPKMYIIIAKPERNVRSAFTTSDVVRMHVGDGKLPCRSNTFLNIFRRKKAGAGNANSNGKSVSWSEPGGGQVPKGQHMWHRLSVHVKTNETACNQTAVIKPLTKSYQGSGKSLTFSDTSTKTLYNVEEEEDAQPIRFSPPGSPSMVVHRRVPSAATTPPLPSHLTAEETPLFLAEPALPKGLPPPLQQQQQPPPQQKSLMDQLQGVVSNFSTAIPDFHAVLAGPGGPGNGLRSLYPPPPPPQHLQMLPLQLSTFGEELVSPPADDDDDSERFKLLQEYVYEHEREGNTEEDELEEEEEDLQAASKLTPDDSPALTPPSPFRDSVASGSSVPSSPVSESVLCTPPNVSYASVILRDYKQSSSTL
Sequence of Metabotropic glutamate receptor 2 (Homo sapiens) (Q14416 19-872 limits assumed): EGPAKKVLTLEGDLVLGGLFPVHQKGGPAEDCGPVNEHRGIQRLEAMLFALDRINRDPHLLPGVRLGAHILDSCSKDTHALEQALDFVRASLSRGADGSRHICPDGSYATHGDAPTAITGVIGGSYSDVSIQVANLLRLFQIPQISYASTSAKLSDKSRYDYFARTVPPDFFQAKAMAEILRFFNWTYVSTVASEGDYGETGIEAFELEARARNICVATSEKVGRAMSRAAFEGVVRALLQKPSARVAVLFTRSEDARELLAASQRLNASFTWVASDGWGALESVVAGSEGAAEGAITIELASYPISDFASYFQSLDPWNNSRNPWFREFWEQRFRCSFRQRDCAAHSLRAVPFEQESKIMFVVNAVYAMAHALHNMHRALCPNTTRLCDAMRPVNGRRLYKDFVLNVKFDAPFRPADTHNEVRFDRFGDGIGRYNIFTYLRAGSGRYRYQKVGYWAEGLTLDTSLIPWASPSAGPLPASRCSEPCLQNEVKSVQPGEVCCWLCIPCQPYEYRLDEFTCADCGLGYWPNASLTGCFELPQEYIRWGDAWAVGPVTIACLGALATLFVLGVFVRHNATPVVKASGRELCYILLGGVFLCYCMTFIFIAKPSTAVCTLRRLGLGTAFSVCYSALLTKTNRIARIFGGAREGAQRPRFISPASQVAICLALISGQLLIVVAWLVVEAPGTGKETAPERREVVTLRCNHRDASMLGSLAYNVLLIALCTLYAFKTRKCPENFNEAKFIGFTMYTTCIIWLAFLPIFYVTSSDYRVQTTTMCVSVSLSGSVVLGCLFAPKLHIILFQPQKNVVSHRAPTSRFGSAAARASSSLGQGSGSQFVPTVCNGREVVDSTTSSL

Fu [1]: Not_determined(Unstable)
K(p,uu,brain) [2]: Not_determined(Unstable)
Compound: Cc1cccc(NC(=O)c2cc(Oc3ccnn3C)cc(C)n2)n1

Fu [1]: 0.219
Compound: Cc1cc(Oc2ccnn2C)cc(C(=O)Nc2nc(C)cs2)n1

Fu [3]: 0.002
Fu [1]: Not_determined(Unstable)
K(p,uu,brain) [2]: Not_determined(Unstable)
Compound: Cc1cc(Oc2cnn(C)c2C(F)(F)F)cc(C(=O)Nc2ccc(F)cn2)n1

Fu [3]: 0.003
Fu [1]: Not_determined(Unstable)
K(p,uu,brain) [2]: Not_determined(Unstable)
Fu [4]: 0.004
Compound: Cc1cc(Oc2cnn(C)c2C(F)(F)F)cc(C(=O)Nc2nc(C)cs2)n1

Fu [1]: Not_determined(Unstable)
K(p,uu,brain) [2]: Not_determined(Unstable)
Compound: Cc1cccc(NC(=O)c2cc(Oc3cc(C)nn3C)cc(C)n2)n1

Activity [5]: inactive
Drug metabolism [6]: metabolite_detected
Imax [7]: 58%
Drug metabolism [8]: metabolite_detected
Activity [9]: inactive
Activity [10]: inactive
Drug metabolism [11]: metabolite_detected
Drug metabolism [12]: metabolite_detected
Activity [13]: inactive
Activity [14]: inactive
Compound: Cc1cc(Oc2cnn(C)c2)cc(C(=O)Nc2ccc(F)cn2)n1

Fu [1]: Not_determined(Unstable)
K(p,uu,brain) [2]: Not_determined(Unstable)
Compound: Cc1cccc(NC(=O)c2cc(Oc3cnn(C)c3C(F)(F)F)cc(C)n2)n1
